One series relates to Enterobacter cloacae. As to the kind of experiment: Antibacterial activity against Enterobacter cloacae ATCC 43560 after 18 to 24 hrs by two-fold serial dilution method. It is filed as functional.
In a further series the test system is Klebsiella aerogenes. As to the kind of experiment: Antibacterial activity against Enterobacter aerogenes ATCC 13048 after 18 to 24 hrs by two-fold serial dilution method. It is filed as functional. A digest of the protocol: (§1)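 Agar two-fold dilution MIC. Compounds were dissolved in 0.1 N NaOH and water, then serially diluted in melted Mueller-Hinton agar, with top concentrations starting at 128. Plates were inoculated at about 10 cfu and incubated at 35 °C for 18–24 h. MIC was taken as the lowest concentration giving 90% inhibition of growth.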

The subject of series [1] is Klebsiella pneumoniae. As to the kind of experiment: Antibacterial activity against extended-spectrum beta-lactamase harboring Klebsiella pneumoniae ATCC 700603 after 18 to 24 hrs by two-fold serial dilution method. It is filed as functional. A digest of the protocol:
(§2)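 Agar two-fold serial dilution in Mueller-Hinton agar. Strains came from the Chinese Center for Disease Control and Prevention. Compounds were dissolved in 0.1 N NaOH and water, then diluted in melted agar to final levels stepping down from 128. Plates were inoculated with bacterial cfu and incubated at 35 C for 18–24 h. MIC is the lowest concentration giving 90% growth inhibition.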

Series [2] relates to Enterococcus faecium. As to the kind of experiment: Antibacterial activity against Enterococcus faecium 13-7 after 18 to 24 hrs by two-fold serial dilution method. Format: functional. Summed up: as §1
For another series, the system named is Proteus mirabilis. Description: Antibacterial activity against Proteus mirabilis 13-1 after 18 to 24 hrs by two-fold serial dilution method. Format: functional. A digest of the protocol:
as §1

Series [3] relates to Staphylococcus epidermidis. As to the kind of experiment: Antibacterial activity against methicillin-resistant Staphylococcus epidermidis 13-3 after 18 to 24 hrs by two-fold serial dilution method. It is filed as functional. A digest of the protocol:
as §2

The subject of series [4] is Staphylococcus aureus. Description: Antibacterial activity against methicillin-resistant Staphylococcus aureus ATCC 33591 after 18 to 24 hrs by two-fold serial dilution method. Format: functional. Summed up: as §2
For the next series, the system named is Citrobacter freundii. As to the kind of experiment: Antibacterial activity against extended-spectrum beta-lactamase harboring Citrobacter freundii ATCC 43864 after 18 to 24 hrs by two-fold serial dilution method. It is filed as functional. Summed up:
as §2

Series [5] concerns Enterococcus faecalis. As to the kind of experiment: Antibacterial activity against Enterococcus faecalis ATCC 29212 after 18 to 24 hrs by two-fold serial dilution method. Format: functional. A digest of the protocol: as §1
In series [6] the test system is Acinetobacter calcoaceticus. Description: Antibacterial activity against Acinetobacter calcoaceticus ATCC 19606 after 18 to 24 hrs by two-fold serial dilution method. Format: functional. Summed up: as §1
For series [7], the system named is Staphylococcus aureus. As to the kind of experiment: Antibacterial activity against methicillin-sensitive Staphylococcus aureus ATCC 29213 after 18 to 24 hrs by two-fold serial dilution method. Format: functional. Summed up:
as §2

Series [8] relates to Enterococcus faecium. As to the kind of experiment: Antibacterial activity against Enterococcus faecium ATCC 700221 after 18 to 24 hrs by two-fold serial dilution method. Format: functional. A digest of the protocol: as §1
The test system of the next series is Pseudomonas aeruginosa. As to the kind of experiment: Antibacterial activity against Pseudomonas aeruginosa ATCC 27853 after 18 to 24 hrs by two-fold serial dilution method. Format: functional. Summed up:
as §1

Series [9] has as its system Escherichia coli. As to the kind of experiment: Antibacterial activity against extended-spectrum beta-lactamase deficient Escherichia coli ATCC 25922 after 18 to 24 hrs by two-fold serial dilution method. It is filed as functional. Summed up:
as §1

Series [10] in a line: Cytotoxicity against African green monkey Vero cells assessed as reduction in cell viability after 72 hrs by MTT assay. Conditions: chlorocebus sabaeus. It is filed as cell-based. A digest of the protocol: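 VERO cells were kept in MEM with Earle's salts and 10% FBS at 37 °C, 5% CO2. They were seeded in 96-well plates and allowed to recover for 24 h. Cells were then exposed to compounds in DMSO over a series from 1000 down to 4 for 72 h. Viability was read by MTT, and CC50 was calculated by Bliss analysis.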
(In general: Tetrazolium dyes change colour on reduction, which living cells bring about.)

In another series the test system is Proteus vulgaris. As to the kind of experiment: Antibacterial activity against Proteus vulgaris ATCC 29905 after 18 to 24 hrs by two-fold serial dilution method. It is filed as functional. Summed up: as §1
The next series concerns Serratia marcescens. As to the kind of experiment: Antibacterial activity against Serratia marcescens ATCC 21074 after 18 to 24 hrs by two-fold serial dilution method. It is filed as functional. Summed up: as §1
Series [11] concerns Staphylococcus epidermidis. Description: Antibacterial activity against methicillin-sensitive Staphylococcus epidermidis ATCC 12228 after 18 to 24 hrs by two-fold serial dilution method. Format: functional. Summed up:
as §1

In a further series the test system is Morganella morganii. As to the kind of experiment: Antibacterial activity against Morganella morganii ATCC 25830 after 18 to 24 hrs by two-fold serial dilution method. It is filed as functional. Summed up: as §1
In series [12] the test system is Escherichia coli. Description: Antibacterial activity against extended-spectrum beta-lactamase harboring Escherichia coli ATCC 35218 after 18 to 24 hrs by two-fold serial dilution method. Format: functional. A digest of the protocol: as §2
In series [13] the test system is Klebsiella pneumoniae. As to the kind of experiment: Antibacterial activity against extended-spectrum beta-lactamase deficient Klebsiella pneumoniae 15-2 after 18 to 24 hrs by two-fold serial dilution method. It is filed as functional. A digest of the protocol: as §1
A further series deals with Providencia rettgeri. As to the kind of experiment: Antibacterial activity against Providencia rettgeri ATCC 31052 after 18 to 24 hrs by two-fold serial dilution method. It is filed as functional. A digest of the protocol: as §1
The subject of series [14] is Stenotrophomonas maltophilia. Description: Antibacterial activity against Stenotrophomonas maltophilia ATCC 13636 after 18 to 24 hrs by two-fold serial dilution method. It is filed as functional. A digest of the protocol: as §1
Series [15] relates to Enterococcus faecalis. As to the kind of experiment: Antibacterial activity against Enterococcus faecalis ATCC 51299 after 18 to 24 hrs by two-fold serial dilution method. It is filed as functional. Summed up: as §1
For series [16], the system named is Mycobacterium tuberculosis. Description: Antimycobacterial activity against Mycobacterium tuberculosis H37Rv after 7 days. Format: functional. Conditions: 168 h. A digest of the protocol:
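Rapid direct susceptibility test in 48-well plates. Two-fold dilutions of compound from DMSO stocks were mixed with an equal volume of bacterial suspension. Medium-only wells served as growth controls and water-only wells as no-growth controls. Plates were sealed and held at 37 C in a humid box, and controls were checked at 3 days. MIC (90% growth inhibition) was read visually by high-magnification observation of the cells and re-read at 7 days.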

This passage reports MIC90 and CC50 results from ChEMBL document CHEMBL4270565, “Design, synthesis and antimicrobial evaluation of propylene-tethered ciprofloxacin-isatin hybrids” (Eur J Med Chem, 2018).

SMILES strings stand for the structures. Values after ≈ are worked out from the molar mass of the structure shown.

For orientation: MIC90 means the lowest concentration that inhibits either 90% of growth or 90% of the strains tested, depending on the study. In general, CC50 refers to the concentration at which the toxic effect on the cells reaches its halfway point. For `CCO/N=C1\C(=O)N(CCCN2CCN(c3cc4c(cc3F)c(=O)c(C(=O)O)cn4C3CC3)CC2)c2ccc(C)cc21`, the MIC90 in the series with Enterobacter cloacae was at most 0.03 µg/mL; with Klebsiella aerogenes it was at most 0.03 µg/mL; with Klebsiella pneumoniae [1] it was 0.5 µg/mL (≈ 0.869 µM); in the series on Enterococcus faecium [2], 32 µg/mL (≈ 55.6 µM); against Proteus mirabilis, at most 0.03 µg/mL; in [3], 2 µg/mL (≈ 3.47 µM). Besides, the MIC90 was 0.125 µg/mL (≈ 0.217 µM) against Staphylococcus aureus [4]; at most 0.03 µg/mL in the series on Citrobacter freundii; 0.5 µg/mL (≈ 0.869 µM) in the series with Enterococcus faecalis [5]; 0.5 µg/mL (≈ 0.869 µM) in series [6]; 0.125 µg/mL (≈ 0.217 µM) in the series on Staphylococcus aureus [7]; 4 µg/mL (≈ 6.95 µM) in the series on Enterococcus faecium [8]. The MIC90 against Pseudomonas aeruginosa is 1 µg/mL (≈ 1.74 µM); in the series with Escherichia coli [9] it was at most 0.03 µg/mL; with Proteus vulgaris, at most 0.03 µg/mL; with Serratia marcescens, 0.06 µg/mL (≈ 0.104 µM); in series [11] it was 0.125 µg/mL (≈ 0.217 µM); against Morganella morganii it was at most 0.03 µg/mL. Also, the MIC90 was at most 0.03 µg/mL in the series with Escherichia coli [12]; at most 0.03 µg/mL in the series with Klebsiella pneumoniae [13]; at most 0.03 µg/mL in the series with Providencia rettgeri; 0.06 µg/mL (≈ 0.104 µM) in [14]; 1 µg/mL (≈ 1.74 µM) in the series on Enterococcus faecalis [15]; 3.12 µg/mL (≈ 5.42 µM) in series [16]. Moreover, the CC50 at 72 h in [10] is 128 µg/mL (≈ 222 µM).
As for `NNC(=O)c1ccncc1` [ISONIAZID], in series [16], the MIC90 was 0.05 µg/mL (≈ 0.365 µM).
Take `CCO/N=C1\C(=O)N(CCCN2CCN(c3cc4c(cc3F)c(=O)c(C(=O)OCCCN3C(=O)/C(=N/OCC)c5ccccc53)cn4C3CC3)CC2)c2ccccc21`: the MIC90 in the series on Enterobacter cloacae was 64 µg/mL (≈ 80.8 µM); in the series on Klebsiella aerogenes it was 64 µg/mL (≈ 80.8 µM); in the series on Klebsiella pneumoniae [1] it was 64 µg/mL (≈ 80.8 µM); in the series with Enterococcus faecium [2] it was above 128 µg/mL; with Proteus mirabilis it was 64 µg/mL (≈ 80.8 µM); in series [3], 128 µg/mL (≈ 162 µM). Also, the MIC90 in the series with Staphylococcus aureus [4] is above 128 µg/mL; in the series on Citrobacter freundii, 128 µg/mL (≈ 162 µM); against Enterococcus faecalis [5], 64 µg/mL (≈ 80.8 µM); in [6], above 128 µg/mL; in the series with Staphylococcus aureus [7], 128 µg/mL (≈ 162 µM); in the series on Enterococcus faecium [8] it was above 128 µg/mL. The MIC90 is 64 µg/mL (≈ 80.8 µM) against Pseudomonas aeruginosa; 8 µg/mL (≈ 10.1 µM) in the series with Escherichia coli [9]; 128 µg/mL (≈ 162 µM) against Proteus vulgaris; above 128 µg/mL against Serratia marcescens; 64 µg/mL (≈ 80.8 µM) in [11]; 64 µg/mL (≈ 80.8 µM) with Morganella morganii. For the same molecule, the MIC90 is 32 µg/mL (≈ 40.4 µM) against Escherichia coli [12]; 64 µg/mL (≈ 80.8 µM) against Klebsiella pneumoniae [13]; 128 µg/mL (≈ 162 µM) in the series with Providencia rettgeri; above 128 µg/mL in series [14]; above 128 µg/mL in the series with Enterococcus faecalis [15]; 25 µg/mL (≈ 31.6 µM) in [16]. Further, in [10], the CC50 at 72 h is 32 µg/mL (≈ 40.4 µM).
`CO/N=C1\C(=O)N(CCCN2CCN(c3cc4c(cc3F)c(=O)c(C(=O)OCCCN3C(=O)/C(=N/OC)c5cc(C)ccc53)cn4C3CC3)CC2)c2ccc(C)cc21`: the MIC90 is 16 µg/mL (≈ 20.2 µM) in the series on Enterobacter cloacae; 32 µg/mL (≈ 40.4 µM) against Klebsiella aerogenes; 32 µg/mL (≈ 40.4 µM) against Klebsiella pneumoniae [1]; above 128 µg/mL in the series with Enterococcus faecium [2]; 64 µg/mL (≈ 80.8 µM) against Proteus mirabilis; 64 µg/mL (≈ 80.8 µM) in series [3]. Further, the MIC90 with Staphylococcus aureus [4] was 32 µg/mL (≈ 40.4 µM); in the series on Citrobacter freundii it was 32 µg/mL (≈ 40.4 µM); against Enterococcus faecalis [5], 32 µg/mL (≈ 40.4 µM); in [6], 64 µg/mL (≈ 80.8 µM); against Staphylococcus aureus [7], 32 µg/mL (≈ 40.4 µM); against Enterococcus faecium [8] it was 128 µg/mL (≈ 162 µM). In addition, the MIC90 was determined as 32 µg/mL (≈ 40.4 µM) with Pseudomonas aeruginosa; 8 µg/mL (≈ 10.1 µM) against Escherichia coli [9]; 32 µg/mL (≈ 40.4 µM) against Proteus vulgaris; 32 µg/mL (≈ 40.4 µM) in the series on Serratia marcescens; 16 µg/mL (≈ 20.2 µM) in [11]; 64 µg/mL (≈ 80.8 µM) in the series with Morganella morganii. The MIC90 in the series on Escherichia coli [12] amounted to 16 µg/mL (≈ 20.2 µM); against Klebsiella pneumoniae [13], 16 µg/mL (≈ 20.2 µM); with Providencia rettgeri it was 32 µg/mL (≈ 40.4 µM); in [14] it was 64 µg/mL (≈ 80.8 µM); in the series with Enterococcus faecalis [15], 128 µg/mL (≈ 162 µM); in [16] it was 25 µg/mL (≈ 31.6 µM). The CC50 at 72 h in [10] came out at 16 µg/mL (≈ 20.2 µM).
